HCV core dimer: HCV core protein dimerization inhibition. TR-FRET GST/Flag-core106 dimerization, 1536-well. inhibition, % at 5 µM. hit rate 0.33% among 300,000. AID 1899;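 active = inhibition above the mean of all tested compounds plus 3 SD, set per screening campaign, cut at about 45% in these data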
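System – GST-tagged and Flag-tagged HCV core protein residues 1-106 · Repeats – one well for each compound · Technique – TR-FRET 671 and 617 nm emission · Doses – one concentration, 5 µM, in 0.5% DMSO · Times – 4 h, 22.5 °C incubation · Also added – Eu donor and XL665 acceptor anti-tag antibodies · Measure – percent inhibition of core106 dimerization signal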
FID counter: counter-screen for HCV NS3 helicase inhibitors: DNA intercalator displacement; DNA fluorescent intercalator displacement, fluorescence; inhibition, % at 7.9 µM; hit rate 0.17% among 290,000; in the data active = inhibition above about 37%;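 note: 0% = vehicle and 100% = reference compound; higher means more ethidium bromide displaced from hairpin DNA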
VIM-2 inh: inhibitors of Pseudomonas aeruginosa VIM-2 metallo-beta-lactamase. purified VIM-2, nitrocefin hydrolysis, epi-absorbance fluorescence. inhibition, % at 5.6 µM. hit rate 0.89% among 290,000. AID 1527;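 active = inhibition above the mean of all tested compounds plus 3 SD, cutoff set per screening run, cut at about 7.5% in these data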;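 note: red hydrolysis product quenches plate fluorescence so inhibitors raise well fluorescence; 0% = enzyme with DMSO and 100% = DMSO without enzyme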
IMP-1 inhibitor: inhibitors of Pseudomonas aeruginosa IMP-1 metallo-beta-lactamase. AID 1556. hit rate 0.45% among 290,000. inhibition, % at 5.6 µM. purified IMP-1, nitrocefin hydrolysis, epi-absorbance fluorescence;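 active = inhibition above the mean plus 3 SD of all compounds in the same screening run, cut at about 4.5% in these data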;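 note: 0% = IMP-1 with DMSO and 100% = DMSO wells lacking enzyme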
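System: purified IMP-1 / Input: IMP-1 dispensed at 0.2 nM / Medium: 50 mM HEPES pH 7.1, 50 µM ZnSO4, 0.05% Brij 35 / Timing: 15 min enzyme–compound preincubation, then 25 min nitrocefin reaction, 25 °C / Technique: plate fluorescence quenching by hydrolysis product, ex 480/em 530 nm / Repeats: singlicate testing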
The depositor's hits bear a star; / = no result shown. In the library only some 1.6% were active in any assay of this set; here they are far more common.

SMILES	HCV core dimer	FID counter	VIM-2 inh	IMP-1 inhibitor
CCCCCC(=O)Nc1ccc(C(=O)COC(=O)CN2C(=O)NC3(CCCC3)C2=O)cc1	3	/	/	/
Cc1cc([N+](=O)[O-])c2c(c1C)C1C=CCC1C(c1ccccn1)N2 (configuration not stated)	31	-5	1	5.9*
C=CCn1c(SCC(=O)O)nc2sc(CC)cc2c1=O	2	8	-1	-2
N#Cc1c(/N=C/c2ccc(-c3ccccc3C(=O)O)o2)sc2c1CCCC2	-1	-3	0	-2
O=c1cc(CN2CCc3ccccc32)nc2sccn12	86*	-6	-2	-2
CCn1cc(C(=O)Nc2ncccc2O)c(=O)c2cc(F)c(N3CCN(C(=O)c4ccco4)CC3)cc21	9	-40	1	8.0*
O=C(Nc1ccc(Cl)cc1)N1CCN(c2ccc3nnc(-c4ccc(F)cc4)n3n2)CC1	12	0	2	-1
O=C(CNc1ccccc1F)N/N=C/C1CC=CCC1 (configuration not stated)	-4	-3	-3	-5
CCOC(=O)C(C)Sc1nnc2c3ccccc3n(C)c2n1 (configuration not stated)	2	-24	8.8*	-5
CC(C(=O)O)N1C(=O)/C(=C/C=C/c2ccco2)SC1=S (configuration not stated)	75*	-7	-2	5.8*
CCN1CCN(CCNC(=O)Nc2ccc([N+](=O)[O-])cc2)CC1	-1	8	-2	-1
COc1ccc(-n2ncc3c(NCCCN4CCOCC4)ncnc32)cc1	-1	2	-3	3
CCOc1ccc(C(=O)Nc2ccc(N3CCN(C)CC3)cc2)cc1	4	7	11*	-2
N#CC1=C(c2ccc(-c3ccccc3)cc2)COC1=O	52*	-14	-4	-1
O=C(N/N=C\c1cccc(F)c1)c1ccc(-c2ccccc2)cc1	/	-8	0	-1
COc1cccc(NC(=S)NC(=O)/C=C/c2ccco2)c1	26	-11	-2	-2
Cc1oc2c(cc(NS(=O)(=O)c3ccc(C(C)C)cc3)c3ccccc32)c1C(=O)O	22	-25	2	8.9*
Cc1cc(C)cc(Oc2nc(C(F)(F)F)nc3ccccc23)c1	-2	4	-3	-5
O=C(Cc1cccs1)Nc1ccc(S(=O)(=O)N2CCCCC2)cc1	72*	-13	-2	-1
CCCNS(=O)(=O)c1ccc(OCC(=O)N2CCOCC2)cc1	-6	-3	-3	-6
NC1=NC(c2cn(-c3ccccc3)nc2-c2cccs2)n2c(nc3ccccc32)N1 (configuration not stated)	4	15	-1	4.9*
O=C(Nc1ccccc1NC(=O)c1ccco1)c1ccco1	1	1	-2	-1
CN(C)Cc1cc(C(C)(C)c2cc(CN(C)C)c(O)c(CN(C)C)c2)cc(CN(C)C)c1O	0	38*	-2	-4
Cc1ccc(-c2nnc(NC(=O)c3ccc([N+](=O)[O-])o3)o2)c(C)c1	-1	/	/	/
CCCn1c2ccccc2c2cnn(CC(=O)N3CCOCC3)c(=O)c21	-5	-28	-1	-2
SMILES	HCV core dimer	FID counter	VIM-2 inh	IMP-1 inhibitor
Oc1c(CN2CCOCC2)cc(COCc2ccccc2)c2cccnc12	1	-3	7.7*	-6
CC1(C)C(=O)Nc2ccccc2N1C(=O)CSc1nc(-c2ccccc2)cs1	46*	-4	-1	-1
Cc1cccn2c(=O)c3cc(C(=O)N4CC(C)CC(C)C4)sc3nc12 (configuration not stated)	11	-20	12*	-2
COc1ccc(-c2nc3c(c(SCC(=O)N4CCOCC4)n2)Cc2c(CO)cnc(C)c2O3)cc1	5	-55	6	6.3*
CN(O)/C=c1/ccc2c(n1)C(=O)C=CC=2	-14	-5	-2	-1
CC(C(=O)N(C)C1CCS(=O)(=O)C1)N1C(=O)/C(=C/c2ccc(F)cc2)SC1=S (configuration not stated)	-3	-65	-2	-4
CC(C)(C)[C@@H]1C=C(C(=O)NC2CC2)O[C@H](OCc2ccc(CO)cc2)C1	-1	-27	-2	-2
CCOC(=O)c1cc(-c2ccc(N3CCOCC3)cc2)nn1-c1ccccc1C(=O)O	22	-29	1	22*
COc1cc(-c2nc(-c3ccc4c(c3)-c3ccccc3S4(=O)=O)c(-c3ccccc3)[nH]2)cc(OC)c1OC	32	-7	-1	-3
Cc1cccc(N(C(=O)c2snc(C(N)=O)c2N)C(C(=O)NC2CCCC2)c2ccc(C)o2)c1 (configuration not stated)	-4	-31	-2	-5
COc1ccc(-c2cc(=O)oc3cc(OCC(=O)N4C[C@H]5C[C@@H](C4)c4cccc(=O)n4C5)ccc23)cc1	0	-40	2	-1
Cc1cc2cc(CNC(=O)c3ccc(S(=O)(=O)N4CCCCC4)cc3)ccc2[nH]1	-3	-11	-4	-3
N=C1C(c2nc(-c3ccc(F)cc3)cs2)=C(O)CN1CCCN1CCOCC1	-7	13	12*	0
O=C1CSC(=S)N1/N=C/C=C/c1ccccc1	53*	-41	-3	0
Cc1ccc2c(c1)C(C)(C)[C@]1(C)NC(=O)CCN21	-3	-11	-1	-1
COc1cccc(NC(=O)Cn2c3ccccc3c3nc4n(c(=O)c32)CCCS4)c1	7	-14	2	4.8*
C=CCSC1=N/C(=C\c2sccc2C)C(=O)S1	-2	-3	1	0
Cc1cc(OCC(=O)NC2CCN(Cc3ccccc3)CC2)c2c(C)cc(=O)oc2c1	-3	15	9.3*	-5
O=C(O)C1=C(C(=O)Nc2ccc(F)c(Cl)c2)CCCC1	-1	1	4	10*
COc1ccccc1/C=C/C=C1\Oc2c(ccc(O)c2CN(C)C)C1=O	-5	6	2	9.1*
COc1ccc(/C=N/NC(=O)c2nnn(-c3nonc3N)c2CN(C)C2CCCCC2)cc1	0	-13	1	0
O=C(CCS(=O)(=O)c1ccc(Br)cc1)NCc1ccc(F)cc1	-121	-6	-2	28*
